Reference: PMC3086726 (Nuclear medicine and biology, 2010)
Read-outs that look alike come from different tables or passages of the source.

Experiments:
[1] = In vitro stability of 99mTc-cyclized analogues in PBS; format: physicochemical; settings: pH 7.4, 37 °C
Procedure, shortened: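 Test peptides were labelled with 99mTc by exchange from 99mTc-glucoheptonate (pH 7.9–8.1, 60 °C, 30 min), purified by radio-RP-HPLC, mixed with gentisic acid and evaporated. They were diluted in PBS or 1 mM cysteine, adjusted to pH 7.4 and incubated at 37 °C. Aliquots at 1, 2, 4 and 24 h were analysed by RP-HPLC for % intact. Replicate measurements used radio-TLC on C18 (10% ammonium acetate; 1:1 TFA-water/acetonitrile).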

[2] = format: in vitro ADME; settings: mouse, serum, pH 7.4
[3] = Stability of 99mTc-cyclized analogues to cysteine challenge; format: physicochemical; settings: 10 mM Cys, pH 7.4, 37 °C
[4] = set-up: species or system CF-1 mice; settings: mouse

percent intact 99mTc-analogue post purification ([1]; 1 h): 98.3 ± 0.5%
percent intact 99mTc-analogue post purification ([1]; 2 h): 98.0 ± 0.2%
percent intact 99mTc-analogue post purification ([1]; 4 h): 97.8 ± 0.9%
percent intact 99mTc-analogue post purification ([1]; 24 h): 94.1 ± 1.4%
percent intact 99mTc-analogue post purification ([2]; 1 h): 96.7 ± 0.8%
percent intact 99mTc-analogue post purification ([2]; 2 h): 97.1 ± 0.7%
percent intact 99mTc-analogue post purification ([2]; 4 h): 97.0 ± 0.2%
percent intact 99mTc-analogue post purification ([2]; 24 h): 94.7 ± 2.4%
percent intact 99mTc-analogue post purification ([3]; 1 h): 99.4 ± 0.3%
percent intact 99mTc-analogue post purification ([3]; 2 h): 99.1 ± 0.5%
percent intact 99mTc-analogue post purification ([3]; 4 h): 99.3 ± 0.1%
percent intact 99mTc-analogue post purification ([3]; 24 h): 93.3 ± 0.7%
In vivo biodistribution, Adrenals ([4]; 150 ug, 1 h): 0.63 ± 0.19 %ID/g
In vivo biodistribution, Blood ([4]; 150 ug, 1 h): 1.38 ± 0.15 %ID/g
In vivo biodistribution, Kidney ([4]; 150 ug, 1 h): 2.97 ± 0.19 %ID/g
In vivo biodistribution, Lg. Int ([4]; 150 ug, 1 h): 0.56 ± 0.04 %ID/g
In vivo biodistribution, Liver ([4]; 150 ug, 1 h): 1.78 ± 0.59 %ID/g
In vivo biodistribution, Muscle ([4]; 150 ug, 1 h): 0.43 ± 0.05 %ID/g
In vivo biodistribution, Pancreas ([4]; 150 ug, 1 h): 0.54 ± 0.10 %ID/g
In vivo biodistribution, Sm. lnt ([4]; 150 ug, 1 h): 24.29 ± 3.21 %ID/g
In vivo biodistribution, Spleen ([4]; 150 ug, 1 h): 0.47 ± 0.07 %ID/g
In vivo biodistribution, Stomach ([4]; 150 ug, 1 h): 5.69 ± 0.45 %ID/g
In vivo biodistribution, Adrenals ([4]; 1 h): 0.36 ± 0.04 %ID/g
In vivo biodistribution, Blood ([4]; 1 h): 0.95 ± 0.12 %ID/g
In vivo biodistribution, Kidney ([4]; 1 h): 2.61 ± 0.64 %ID/g
In vivo biodistribution, Lg. Int ([4]; 1 h): 0.53 ± 0.08 %ID/g
In vivo biodistribution, Liver ([4]; 1 h): 1.60 ± 0.17 %ID/g
In vivo biodistribution, Muscle ([4]; 1 h): 0.26 ± 0.02 %ID/g
In vivo biodistribution, Pancreas ([4]; 1 h): 0.46 ± 0.15 %ID/g
In vivo biodistribution, Sm. lnt ([4]; 1 h): 20.28 ± 3.58 %ID/g
In vivo biodistribution, Spleen ([4]; 1 h): 0.38 ± 0.09 %ID/g
In vivo biodistribution, Stomach ([4]; 1 h): 2.95 ± 1.42 %ID/g
In vivo biodistribution, Adrenals ([4]; 4 h): 0.22 ± 0.07 %ID/g
In vivo biodistribution, Blood ([4]; 4 h): 0.34 ± 0.04 %ID/g
In vivo biodistribution, Kidney ([4]; 4 h): 1.43 ± 0.34 %ID/g
In vivo biodistribution, Lg. Int ([4]; 4 h): 28.18 ± 4.57 %ID/g
In vivo biodistribution, Liver ([4]; 4 h): 0.47 ± 0.15 %ID/g
In vivo biodistribution, Muscle ([4]; 4 h): 0.08 ± 0.04 %ID/g
In vivo biodistribution, Pancreas ([4]; 4 h): 0.15 ± 0.03 %ID/g
In vivo biodistribution, Sm. lnt ([4]; 4 h): 1.94 ± 0.50 %ID/g
In vivo biodistribution, Spleen ([4]; 4 h): 0.12 ± 0.01 %ID/g
In vivo biodistribution, Stomach ([4]; 4 h): 3.88 ± 0.54 %ID/g
In vivo biodistribution, Adrenals ([4]; 24 h): 0.03 ± 0.01 %ID/g
In vivo biodistribution, Blood ([4]; 24 h): 0.06 ± 0.01 %ID/g
In vivo biodistribution, Kidney ([4]; 24 h): 0.48 ± 0.10 %ID/g
In vivo biodistribution, Lg. Int ([4]; 24 h): 1.18 ±0.66 %ID/g
In vivo biodistribution, Liver ([4]; 24 h): 0.11 ± 0.01 %ID/g
In vivo biodistribution, Muscle ([4]; 24 h): 0.01 ± 0.01 %ID/g
In vivo biodistribution, Pancreas ([4]; 24 h): 0.02 ± 0.01 %ID/g
In vivo biodistribution, Sm. lnt ([4]; 24 h): 0.22 ± 0.04 %ID/g
In vivo biodistribution, Spleen ([4]; 24 h): 0.04 ± 0.01 %ID/g
In vivo biodistribution, Stomach ([4]; 24 h): 0.61 ± 0.15 %ID/g
Substance: ^99mTc-Ac-Cys^1,Tyr^3-octreotate [99mTc-2]
